# Test results reported in paper PMC2878397 (Journal of natural products, 2010).
# Like-named read-outs stand apart in the source and are kept apart here.
# Legend:
# NF-κB p50 = biological target: T1, NF-κB p50 (Homo sapiens, UniProt P19838); assay: Enzyme-based ELISA NF-κB p50 assay; format: biochemical
# T1 sequence (P19838 1-433 limits assumed): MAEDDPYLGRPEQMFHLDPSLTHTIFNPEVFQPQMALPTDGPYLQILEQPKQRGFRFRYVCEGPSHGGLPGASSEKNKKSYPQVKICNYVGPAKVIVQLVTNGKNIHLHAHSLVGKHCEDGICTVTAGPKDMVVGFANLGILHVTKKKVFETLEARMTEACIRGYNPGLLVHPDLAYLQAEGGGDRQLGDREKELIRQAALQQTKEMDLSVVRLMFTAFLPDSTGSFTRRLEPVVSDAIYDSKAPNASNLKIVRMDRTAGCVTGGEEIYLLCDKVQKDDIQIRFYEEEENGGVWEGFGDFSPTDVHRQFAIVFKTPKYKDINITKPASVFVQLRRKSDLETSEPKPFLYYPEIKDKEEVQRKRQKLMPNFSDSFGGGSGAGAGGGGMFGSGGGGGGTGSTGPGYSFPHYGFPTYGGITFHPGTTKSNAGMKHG
# [1] = tested on: HT-29 human colon cancer cells; assay: Cytotoxicity assay against HT-29 cells; format: cell-based; details: for cytotoxicity ED50: HT-29 cells, three days incubation, SRB; for IC50: Homo sapiens, HT-29, 72 h, read-out: cytotoxicity ED50
# Procedure, shortened: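 Trypsinized HT-29 cells seeded in 96-well plates with test compound in DMSO; DMSO-only wells as negative control, paclitaxel as positive control. Incubated 3 days at 37 °C, 5% CO2. Cells fixed, held 30 min at room temperature, water-washed, air-dried overnight, then stained with sulforhodamine B. Dye released in tris-base buffer, absorbance read at 515 nm. Cytotoxicity calculated against negative control, reported as ED50 (μM).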
# NF-κB p65 = NF-κB p65 (Homo sapiens, UniProt Q04206); assay: Enzyme-based ELISA NF-κB p65 assay; format: biochemical
# 9KB = 9KB in vitro test system; cited from earlier work
# 9PS = 9PS in vitro test system; cited from earlier work
# P388 leukemia cells = details: cited from earlier work
# NF-κB p65, sequence (Q04206 whole entry, one chain of several): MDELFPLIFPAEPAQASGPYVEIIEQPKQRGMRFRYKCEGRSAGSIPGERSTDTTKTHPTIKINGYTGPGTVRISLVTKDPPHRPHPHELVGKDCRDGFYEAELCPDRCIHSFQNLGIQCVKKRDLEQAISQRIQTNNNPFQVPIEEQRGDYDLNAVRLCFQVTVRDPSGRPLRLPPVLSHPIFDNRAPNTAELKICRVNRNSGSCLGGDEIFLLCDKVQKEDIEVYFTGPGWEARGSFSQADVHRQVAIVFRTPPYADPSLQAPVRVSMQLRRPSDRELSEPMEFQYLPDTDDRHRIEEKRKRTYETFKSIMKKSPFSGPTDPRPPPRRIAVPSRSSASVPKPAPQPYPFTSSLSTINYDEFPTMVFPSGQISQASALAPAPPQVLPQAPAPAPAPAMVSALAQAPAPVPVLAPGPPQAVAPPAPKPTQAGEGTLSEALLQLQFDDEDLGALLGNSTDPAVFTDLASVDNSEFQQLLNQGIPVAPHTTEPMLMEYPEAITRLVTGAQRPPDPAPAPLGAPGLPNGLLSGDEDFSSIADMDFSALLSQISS
IC50 (NF-κB p50) [µM],IC50 (NF-κB p65) [µM],Compound,cytotoxicity ED50 [1] [µM],other results
–,–,"3-hydroxy-4,3′,5′-trimethoxy-trans-stilbene [Compound 9]",8.7,"IC50 (NF-κB p50; read-out: NF-κB p50 inhibition IC50, HeLa nuclear extract, ELISA): > 10 µM; IC50 (NF-κB p65; read-out: NF-κB p65 inhibition IC50, HeLa nuclear extract, ELISA): > 10 µM; cytotoxicity ED50 (9KB): 0.01 µg/mL; cytotoxicity ED50 (9PS): 0.1 µg/mL"
–,–,COc1cc(O)c2c(=O)c3cc4c5c(c(O)cc(O)c5c3oc2c1)OC4(C)C [artonin K],–,IC50 [1]: > 10 µM
> 10,> 10,"CC1(C)C=Cc2c(cc(O)c3c(=O)c4c(oc23)-c2c(O)cc(O)c3c2C(C4)C(C)(C)O3)O1 (stereo not shown) [Compound 8, cycloartobiloxanthone]",–,–
> 10,> 10,"CC(C)=CCc1c(O)c(CC=C(C)C)c2oc3c(c(=O)c2c1O)C(C=C(C)C)Oc1cc(O)c(O)cc1-3 (stereo not shown) [Compound 4, 2,3,8,10-tetrahydroxy-6-(2-methylpropenyl)-9,11-bis(3-methyl-2-butenyl)-6H[1]benzopyrano[4,3-b]benzopyran-7-one]",–,–
–,–,"C=C(C)c1cc2c(=O)c3c(O)c(CC=C(C)C)c(O)cc3oc2c2c1C(=O)C(O)=C(CC=C(C)C)C2=O [Compound 3, 4,8,10-trihydroxy-5-isopropenyl-2,9-bis(3-methyl-2-butenyl)-7-benzo[c]xanthen-2,4,7-trione]",>10,–
> 10,> 10,"CC1(C)C=Cc2cc3c(cc2O1)Oc1cc(O)ccc1C(O)=C3 [Compound 5, 2,2-dimethyl-2H-benzo{6,7-oxepino[3,2-g]}chromene-7,10-diol]",–,IC50 [1]: 10.7 µM
> 10,> 10,"C=C(C)[C@H]1Cc2c(oc3cc(O)c(CC=C(C)C)c(O)c3c2=O)C2=C1C(=O)C(O)=C(CC=C(C)C)C2=O [Compound 6, artonin O]",–,–
–,–,CC(C)=CCc1c(-c2cc(O)c(O)cc2O)oc2c3c(cc(O)c2c1=O)OC(C)(C)C=C3 [artonin E],–,cytotoxicity ED50 (P388 leukemia cells): 0.06 µg/mL
2,> 10,"C=C(C)[C@H]1Cc2c(oc3c(CC=C(C)C)c(O)c(CC=C(C)C)c(O)c3c2=O)-c2c(O)cc(O)c(O)c21 [Compound 1, (5R)-5,6-dihydro-1,3,4,8,10-pentahydroxy-5-isopropenyl-9,11-bis(3-methyl-2-butenyl)-7H-benzo[c]xanthen-7-one]",–,–
3.7,2.3,"C=C(C)[C@H]1Cc2c(oc3c4c(cc(O)c3c2=O)OC(C)(C)C=C4)-c2c(O)cc(O)c(O)c21 [Compound 7, artobiloxanthone]",>10,–
